Data set [1] deals with Rattus norvegicus. Nature of the data set: Organ distribution in rat blood 2 minutes after intravenous injection. In kind it is ADME, organism-based. Conditions: in vivo. The method in brief:
(§1)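 Male Sprague-Dawley rats (220-300 g) given 0.2 mL Se-75 labeled compound (0.5-2.0 μCi) iv via femoral vein under light ether anesthesia; killed under ether by heart removal at set times; organs excised and counted in a well counter. Percent dose per organ from comparison with diluted aliquots of injected dose; blood and muscle totals assume 7% and 40% of body weight. Average of two or three rats, with range.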

In data set [2] the test system is Rattus norvegicus. Nature of the data set: Organ distribution in rat blood 2 hr after intravenous injection. In kind it is ADME, organism-based. Conditions: in vivo. The method in brief: as §1
The test system of data set [3] is Rattus norvegicus. Nature of the data set: Organ distribution in rat blood 30 minutes after intravenous injection. In kind it is ADME, organism-based. Particulars: in vivo, 0.5 h. The method in brief: as §1
The subject of data set [4] is Rattus norvegicus. Nature of the data set: Organ distribution in rat brain 2 minutes after intravenous injection. In kind it is ADME, organism-based. Conditions: in vivo. In outline:
as §1

Data set [5] has as its system Rattus norvegicus. Nature of the data set: Organ distribution in rat brain 2 hr after intravenous injection. Conditions: in vivo. In kind it is ADME, organism-based. In outline:
as §1

Data set [6] relates to Rattus norvegicus. Nature of the data set: Organ distribution in rat brain 30 minutes after intravenous injection. In kind it is ADME, organism-based. Particulars: in vivo, 0.5 h. In outline:
as §1

Data set [7] deals with Rattus norvegicus. Nature of the data set: Organ distribution in rat heart 2 minutes after intravenous injection. In kind it is ADME, organism-based. Particulars: in vivo. In outline: as §1
In data set [8] the test system is Rattus norvegicus. Nature of the data set: Organ distribution in rat heart 2 hr after intravenous injection. In kind it is ADME, organism-based. Conditions: in vivo. In outline:
as §1

The subject of data set [9] is Rattus norvegicus. Nature of the data set: Organ distribution in rat heart 30 minutes after intravenous injection. Particulars: in vivo, 0.5 h. In kind it is ADME, organism-based. In outline:
as §1

For data set [10], the system named is Rattus norvegicus. Nature of the data set: Organ distribution in rat kidney 2 minutes after intravenous injection. In kind it is ADME, organism-based. Particulars: in vivo. The method in brief:
as §1

For data set [11], the system named is Rattus norvegicus. Nature of the data set: Organ distribution in rat kidney 30 minutes after intravenous injection. In kind it is ADME, organism-based. Particulars: in vivo, 0.5 h. The method in brief: as §1
The subject of data set [12] is Rattus norvegicus. Nature of the data set: Organ distribution in rat liver 2 minutes after intravenous injection. In kind it is ADME, organism-based. Conditions: in vivo. In outline:
as §1

The subject of data set [13] is Rattus norvegicus. Nature of the data set: Organ distribution in rat liver 2 hr after intravenous injection. Particulars: in vivo. In kind it is ADME, organism-based. The method in brief:
as §1

The test system of data set [14] is Rattus norvegicus. Nature of the data set: Organ distribution in rat liver 30 minutes after intravenous injection. In kind it is ADME, organism-based. Particulars: in vivo, 0.5 h. The method in brief:
as §1

Data set [15] has as its system Rattus norvegicus. Nature of the data set: Organ distribution in rat lung 2 minutes after intravenous injection. In kind it is ADME, organism-based. Conditions: in vivo. The method in brief: as §1
The test system of data set [16] is Rattus norvegicus. Nature of the data set: Organ distribution in rat lung 2 hr after intravenous injection. In kind it is ADME, organism-based. Particulars: in vivo. In outline:
as §1

The test system of data set [17] is Rattus norvegicus. Nature of the data set: Organ distribution in rat lung 30 minutes after intravenous injection. In kind it is ADME, organism-based. Conditions: in vivo, 0.5 h. The method in brief:
as §1

Data set [18] deals with Rattus norvegicus. Nature of the data set: Organ distribution in rat muscle 2 minutes after intravenous injection. In kind it is ADME, organism-based, Muscle tissue. Particulars: in vivo. The method in brief:
as §1

Data set [19] relates to Rattus norvegicus. Nature of the data set: Organ distribution in rat muscle 2 hr after intravenous injection. Particulars: in vivo. In kind it is ADME, organism-based, Muscle tissue. In outline: as §1
In data set [20] the test system is Rattus norvegicus. Nature of the data set: Organ distribution in rat muscle 30 minutes after intravenous injection. In kind it is ADME, organism-based, Muscle tissue. Conditions: in vivo, 0.5 h. The method in brief: as §1
For data set [21], the system named is Rattus norvegicus. Nature of the data set: Organ distribution in rat kidney 2 hr after intravenous injection. In kind it is ADME, organism-based. Particulars: in vivo. The method in brief: as §1
Data set [22] concerns Rattus norvegicus. Nature of the data set: Organ distribution in rat blood 30 min after intravenous injection. In kind it is ADME, organism-based. Particulars: in vivo, 0.5 h. The method in brief:
as §1

Consider five compounds from ChEMBL document CHEMBL1121543, “Synthesis of selenium-75 labeled tertiary diamines: new brain imaging agents” (J Med Chem, 1980).

Turning to `C1CCN(CC[Se]CCN2CCCCC2)CC1`, the Dose/organ in [1] is on record as 4.58%; in data set [2], 0.65%; in data set [3] it was 0.87%; in data set [4], 1.09%; in data set [5], 1.63%; in data set [6], 1.49%. In addition, the Dose/organ was determined as 3.04% in [7]; 0.19% in [8]; 0.89% in [9]; 7.14% in data set [10]; 9.21% in data set [11]; 12% in data set [12]. Besides, the Dose/organ in data set [13] amounted to 15.9%; in data set [14] it was 14.3%; in data set [15], 20%; in data set [16], 0.85%; in data set [17], 2.83%; in data set [18] it was 7.39%. Also, the Dose/organ in data set [19] worked out at 12%; in [20] it was 13.4%; in data set [21] it was 2.89%.

On to `C1CN(CC[Se]CCN2CCOCC2)CCO1`, for which the Dose/organ in [1] is 3.13%; in [2] it was 2.46%; in data set [3] it was 2.82%; in data set [4], 3.19%; in data set [5] it was 0.56%; in [6], 1.53%. Also, the Dose/organ in data set [7] was 0.45%; in [8] it was 0.18%; in data set [9], 0.22%; in data set [10], 9.89%; in data set [11] it was 4.03%; in [12], 18.3%. The Dose/organ in [13] is on record as 21.7%; in data set [14], 23.2%; in data set [15], 2.77%; in data set [16], 0.94%; in [17], 1.79%; in data set [18], 10.5%. Moreover, the results for the Dose/organ in data set [19], in [20] and in data set [21] were 17.7%, 14.4% and 3.42%, respectively.

In the case of `CC(C)N(CC[Se]CCN(C(C)C)C(C)C)C(C)C`, the Dose/organ in data set [1] was 2.96%; in data set [2], 1.04%; in [3], 1.17%; in [4], 0.25%; in data set [5], 0.35%; in data set [6], 0.33%. The Dose/organ in [7] is 2.35%; in [8] it was 0.3%; in data set [9] it was 0.55%; in [10], 11.4%; in data set [11] it was 6.19%; in data set [12], 11.9%. Besides, the Dose/organ was found to be 13.1% in data set [13]; 16% in [14]; 11.2% in data set [15]; 1.11% in [16]; 3.44% in data set [17]; 9.88% in [18]. In addition, the Dose/organ in [19] is listed as 15%; in data set [20], 14.2%; in data set [21], 2.28%.

Consider `CN(C)CC[Se]CCN(C)C`, for which the Dose/organ in data set [1] came to 2.82%; in [2] it was 0.53%; in data set [4], 0.49%; in data set [5], 0.71%; in [6], 0.49%; in data set [7], 2.21%. The Dose/organ in data set [8] is recorded as 0.54%; in [9] it was 0.81%; in [10], 9.46%; in data set [11], 5.6%; in [12], 12.82%; in [13], 12.2%. Also, the Dose/organ stood at 15.1% in data set [14]; 11.36% in data set [15]; 4.74% in data set [16]; 5.77% in data set [17]; 14.1% in [18]; 15.2% in data set [19]. Also, the Dose/organ in data set [20] stood at 11.8%; in data set [22], 0.74%; in data set [21] it was 3.92%.

With `C[N+](C)(C)CC[Se]CC[N+](C)(C)C`, the Dose/organ in [2] was 0.36%; in [3] it was 5.16%; in [5], 0.06%; in data set [6] it was 0.06%; in data set [8] it was 0.05%; in data set [9] it was 0.15%. For the same compound, the Dose/organ in data set [11] came to 6.01%; in data set [13] it was 3.04%; in data set [14] it was 5.74%; in [16], 0.2%; in data set [17], 0.63%; in data set [19], 5.48%. Also, the results for the Dose/organ in [20] and in data set [21] were 9.52% and 2.75%, respectively.
